According to ChEMBL document CHEMBL5058577, “EUbOPEN Chemogenomics Library 2 (Multiplex)” (2022):

Tested on: HEK-293T
Assay: Multiplex assay against HEK293T
Type: toxicity, cell-based
Conditions: human
Summary of the method: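 Compound was added to live cells that had been stained at seeding with Hoechst33342, BioTracker Green Microtubule Cytoskeleton Dye, MitoTracker Red and Annexin V Alexa Fluor 680, and imaging followed on a CQ1 microscope at 37°C and 5% CO2. CellPathfinder machine-learning gating divided cells into Hoechst high-intensity objects or normal cells, normal cells into healthy, pyknosed or fragmented nuclei, and pyknosed cells into mitotic or apoptotic. Tubulin, mitochondrial-mass and membrane-permeability phenotypes are per cents of healthy-nucleus cells.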

[1] = 12 h, 1 µM, compound concentration 1 uM, replicate 1
[2] = 12 h, 1 µM, compound concentration 1 uM, replicate 2
[3] = 12 h, 10 µM, compound concentration 10 uM, replicate 1
[4] = 12 h, 10 µM, compound concentration 10 uM, replicate 2
[5] = 24 h, 1 µM, compound concentration 1 uM, replicate 1
[6] = 24 h, 1 µM, compound concentration 1 uM, replicate 2
[7] = 24 h, 10 µM, compound concentration 10 uM, replicate 1
[8] = 24 h, 10 µM, compound concentration 10 uM, replicate 2
[9] = 48 h, 1 µM, compound concentration 1 uM, replicate 1
[10] = 48 h, 1 µM, compound concentration 1 uM, replicate 2
[11] = 48 h, 10 µM, compound concentration 10 uM, replicate 1
[12] = 48 h, 10 µM, compound concentration 10 uM, replicate 2

CCCCCC(O)/C=C/[C@H]1C(=O)CC(O)C1C/C=C\CCCC(=O)O (stereo not given in full)
Population Apoptotic (%) [1]: 29% | Population Fragmented Nuclei (%) [1]: 8% | Population Healthy Nuclei (%) [1]: 80% | Population Hoechst High Intensity Objects (%) [1]: 8% | Population Membrane Permeable-Phenotype (%) [1]: 0% | Population Mitochondria Different-Phenotype (%) [1]: 44% | Population Mitotic Cells (%) [1]: 70% | Population Normal (%) [1]: 91% | Population Pyknosed Nuclei (%) [1]: 11% | Population Tubulin-Different-Phenotype (%) [1]: 23% | Total Cell Count [1]: 409 | Population Apoptotic (%) [2]: 39% | Population Fragmented Nuclei (%) [2]: 7% | Population Healthy Nuclei (%) [2]: 83% | Population Hoechst High Intensity Objects (%) [2]: 6% | Population Mitochondria Different-Phenotype (%) [2]: 56% | Population Mitotic Cells (%) [2]: 60% | Population Normal (%) [2]: 93% | Population Pyknosed Nuclei (%) [2]: 9% | Population Tubulin-Different-Phenotype (%) [2]: 20% | Total Cell Count [2]: 383 | Population Apoptotic (%) [3]: 48% | Population Fragmented Nuclei (%) [3]: 6% | Population Healthy Nuclei (%) [3]: 79% | Population Hoechst High Intensity Objects (%) [3]: 9% | Population Membrane Permeable-Phenotype (%) [3]: 0% | Population Mitochondria Different-Phenotype (%) [3]: 48% | Population Mitotic Cells (%) [3]: 51% | Population Normal (%) [3]: 90% | Population Pyknosed Nuclei (%) [3]: 14% | Population Tubulin-Different-Phenotype (%) [3]: 31% | Total Cell Count [3]: 409 | Population Apoptotic (%) [4]: 54% | Population Healthy Nuclei (%) [4]: 77% | Population Hoechst High Intensity Objects (%) [4]: 7% | Population Mitochondria Different-Phenotype (%) [4]: 59% | Population Mitotic Cells (%) [4]: 46% | Population Normal (%) [4]: 92% | Population Pyknosed Nuclei (%) [4]: 15% | Population Tubulin-Different-Phenotype (%) [4]: 25% | Total Cell Count [4]: 343 | Population Apoptotic (%) [5]: 40% | Population Fragmented Nuclei (%) [5]: 8% | Population Healthy Nuclei (%) [5]: 83% | Population Hoechst High Intensity Objects (%) [5]: 3% | Population Membrane Permeable-Phenotype (%) [5]: 1% | Population Mitochondria Different-Phenotype (%) [5]: 22% | Population Mitotic Cells (%) [5]: 59% | Population Normal (%) [5]: 96% | Population Pyknosed Nuclei (%) [5]: 8% | Population Tubulin-Different-Phenotype (%) [5]: 11% | Total Cell Count [5]: 611 | Population Apoptotic (%) [6]: 44% | Population Fragmented Nuclei (%) [6]: 7% | Population Healthy Nuclei (%) [6]: 84% | Population Hoechst High Intensity Objects (%) [6]: 7% | Population Membrane Permeable-Phenotype (%) [6]: 0% | Population Mitochondria Different-Phenotype (%) [6]: 41% | Population Mitotic Cells (%) [6]: 55% | Population Normal (%) [6]: 92% | Population Pyknosed Nuclei (%) [6]: 7% | Population Tubulin-Different-Phenotype (%) [6]: 14% | Total Cell Count [6]: 492 | Population Apoptotic (%) [7]: 27% | Population Fragmented Nuclei (%) [7]: 10% | Population Healthy Nuclei (%) [7]: 75% | Population Hoechst High Intensity Objects (%) [7]: 4% | Population Membrane Permeable-Phenotype (%) [7]: 0% | Population Mitochondria Different-Phenotype (%) [7]: 29% | Population Mitotic Cells (%) [7]: 72% | Population Normal (%) [7]: 95% | Population Pyknosed Nuclei (%) [7]: 13% | Population Tubulin-Different-Phenotype (%) [7]: 16% | Total Cell Count [7]: 523 | Population Apoptotic (%) [8]: 44% | Population Fragmented Nuclei (%) [8]: 9% | Population Healthy Nuclei (%) [8]: 77% | Population Hoechst High Intensity Objects (%) [8]: 9% | Population Mitochondria Different-Phenotype (%) [8]: 50% | Population Mitotic Cells (%) [8]: 55% | Population Normal (%) [8]: 90% | Population Tubulin-Different-Phenotype (%) [8]: 21% | Total Cell Count [8]: 388 | Population Apoptotic (%) [9]: 29% | Population Fragmented Nuclei (%) [9]: 12% | Population Healthy Nuclei (%) [9]: 79% | Population Hoechst High Intensity Objects (%) [9]: 1% | Population Membrane Permeable-Phenotype (%) [9]: 1% | Population Mitochondria Different-Phenotype (%) [9]: 20% | Population Mitotic Cells (%) [9]: 70% | Population Normal (%) [9]: 98% | Population Pyknosed Nuclei (%) [9]: 7% | Population Tubulin-Different-Phenotype (%) [9]: 8% | Total Cell Count [9]: 864 | Population Apoptotic (%) [10]: 30% | Population Fragmented Nuclei (%) [10]: 13% | Population Healthy Nuclei (%) [10]: 81% | Population Hoechst High Intensity Objects (%) [10]: 3% | Population Membrane Permeable-Phenotype (%) [10]: 2% | Population Mitochondria Different-Phenotype (%) [10]: 19% | Population Mitotic Cells (%) [10]: 69% | Population Normal (%) [10]: 96% | Population Pyknosed Nuclei (%) [10]: 5% | Population Tubulin-Different-Phenotype (%) [10]: 7% | Total Cell Count [10]: 775 | Population Apoptotic (%) [11]: 22% | Population Fragmented Nuclei (%) [11]: 12% | Population Healthy Nuclei (%) [11]: 79% | Population Hoechst High Intensity Objects (%) [11]: 1% | Population Membrane Permeable-Phenotype (%) [11]: 0% | Population Mitochondria Different-Phenotype (%) [11]: 17% | Population Mitotic Cells (%) [11]: 77% | Population Normal (%) [11]: 98% | Population Pyknosed Nuclei (%) [11]: 8% | Population Tubulin-Different-Phenotype (%) [11]: 7% | Total Cell Count [11]: 815 | Population Apoptotic (%) [12]: 51% | Population Fragmented Nuclei (%) [12]: 10% | Population Healthy Nuclei (%) [12]: 80% | Population Hoechst High Intensity Objects (%) [12]: 3% | Population Mitochondria Different-Phenotype (%) [12]: 26% | Population Mitotic Cells (%) [12]: 48% | Population Normal (%) [12]: 96% | Population Tubulin-Different-Phenotype (%) [12]: 8% | Total Cell Count [12]: 544
